{"source": "the RNAGym collection of RNA variant scans (doi:10.1126/science.aae0568)", "parents": {"B1": {"name": "tRNA (parent)", "chain": "GUUCCGUUGGCGUAAUGGUAACGCGUCUCCCUCCUAAGGAGAAGACUGCGGGUUCGAGUCCCGUACGGAACG"}}, "note": "Fewer inactive variants are shown than the library holds.", "data": [{"variants_of": "B1", "experiment": "yeast fitness relative to wild type (ratio to wild type); higher = fitter; tRNA-Arg(CCU), competitive growth, 37 C, YPD", "summary_of_the_method": "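A pool of Saccharomyces cerevisiae strains, each with a tRNA-Arg(CCU) gene variant at the native genomic locus, was competed in YPD at 37°C for 24 hours across six parallel replicates. The variants had been chemically synthesised at a 3% per-site mutation rate over 69 sites, and gene amplicons before and after competition were read by 100-nucleotide paired-end sequencing. Darwinian fitness relative to wild type rested on changes in genotype frequencies. Genotypes required ≥ 100 starting reads, and estimates < 0.5 were set to 0.5.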", "values": [{"variant": "GUUCCGUUGGCGUAAUGGUAACGCGUCUCCCUCCUAAGGAAAAGACUGCGGGUUCGAGUCCCGUACCGAACG", "note": "[G41A G67C]", "yeast fitness": 0.775}, {"variant": "GUUCCGUUGGCGUAAUGGUAACGCGUCUCCCUCCUAAGGAAAAGACUGCGGGUUCGAGGCCCGUACGGCACG", "note": "[G41A U59G A69C]", "yeast fitness": "≤ 0.5"}, {"variant": "GUUCCGUUGGCGUAAUGGUAACGCGUCUCCCUCCUAAGGAAAAGACUGCGGGUUCGAGUCCCAUACGGAACG", "note": "[G41A G63A]", "yeast fitness": 0.893}, {"variant": "GUUCCGUUGGCGUAAUGGUAACGCGUCUCCCUCCUAAGGAAAAGACUGCGGGUUCGAGUCCCCUACGGAACG", "note": "[G41A G63C]", "yeast fitness": 0.715}, {"variant": "GUUCCGUUGGCGUAAUGGUAACGCGUCUCCCUCCUAAGGACCAGACUGUGGGUUCGAGUCCCGUACGGAACG", "note": "[G41C A42C C49U]", "yeast fitness": "≤ 0.5"}, {"variant": "GUUCCGUUGGCGUAAUGGUAACGCGUCUCCCUCCUAAGGAAAAGACCGCGGGUUCGAGUCCCGUACGGAACG", "note": "[G41A U47C]", "yeast fitness": 0.931}, {"variant": "GUUCCGUUGGCGUAAUGGUAACGCGUCUCCCUCCUAAGGAAAAGACUCUGGGUUCGAGUCCCGUACGAAACG", "note": "[G41A G48C C49U G68A]", "yeast fitness": "≤ 0.5"}, {"variant": "GUUCCGUUGGCGUAAUGGUAACGCGUCUCCCUCCUAAGGACAGGACUGCGGGUACGAGUCCCGUAUGGAACG", "note": "[G41C A43G U54A C66U]", "yeast fitness": "≤ 0.5"}, {"variant": "GUUCCGUUGGCGUAAUGGUAACGCGUCUCCCUCCUAAGGAAAAGACUGCGGGUUCGAGUGCCGCGCGGAACG", "note": "[G41A C60G U64C A65G]", "yeast fitness": "≤ 0.5"}, {"variant": "GUUCCGUUGGCGUAAUGGUAACGCGUCUCCCUCCUAAGGAAAAGACUGCGAGUUCGAGUCCCGUAAGGAACG", "note": "[G41A G51A C66A]", "yeast fitness": "≤ 0.5"}, {"variant": "GUUCCGUUGGCGUAAUGGUAACGCGUCUCCCUCCUAAGGAAAAGACUCCGGGUUCGUGUCCCGUUAGGAACG", "note": "[G41A G48C A57U A65U C66A]", "yeast fitness": "≤ 0.5"}, {"variant": "GUUCCGUUGGCGUAAUGGUAACGCGUCUCCCUCCUAAGGACACGACUGCGGGUUCGAGUCCCGUAAGGAACG", "note": "[G41C A43C C66A]", "yeast fitness": 0.699}, {"variant": "GUUCCGUUGGCGUAAUGGUAACGCGUCUCCCUCCUAAGGAAAAGACUGCGGGUUCGAGUCCCGUACUGCACG", "note": "[G41A G67U A69C]", "yeast fitness": "≤ 0.5"}, {"variant": "GUUCCGUUGGCGUAAUGGUAACGCGUCUCCCUCCUAAGGAAAAGACUGCGGGUUCGAGUGCCGUACAGAACG", "note": "[G41A C60G G67A]", "yeast fitness": 0.534}, {"variant": "GUUCCGUUGGCGUAAUGGUAACGCGUCUCCCUCCUAAGGAAAAGACUGUGGGUUCGAGUCCCGUACGGAUCG", "note": "[G41A C49U A70U]", "yeast fitness": 0.708}, {"variant": "GUUCCGUUGGCGUAAUGGUAACGCGUCUCCCUCCUAAGGACUAGACUGCGGGUUCGAGUCCCGUACGGAACG", "note": "[G41C A42U]", "yeast fitness": 0.79}, {"variant": "GUUCCGUUGGCGUAAUGGUAACGCGUCUCCCUCCUAAGGACCAGACUGCGGGUUCGAGUCCCGUACGGAACG", "note": "[G41C A42C]", "yeast fitness": 0.565}, {"variant": "GUUCCGUUGGCGUAAUGGUAACGCGUCUCCCUCCUAAGGACAAGGCUGCGGGUUCGAGUCCCAUAGCGAACG", "note": "[G41C A45G G63A C66G G67C]", "yeast fitness": "≤ 0.5"}, {"variant": "GUUCCGUUGGCGUAAUGGUAACGCGUCUCCCUCCUAAGGAAAAGACUGCGGGUUGGAGUCCCGUAUGGAACG", "note": "[G41A C55G C66U]", "yeast fitness": "≤ 0.5"}, {"variant": "GUUCCGUUGGCGUAAUGGUAACGCGUCUCCCUCCUAAGGAAAACACUGCGGGUUCGAGUCGCGUACGGAACG", "note": "[G41A G44C C61G]", "yeast fitness": "≤ 0.5"}, {"variant": "GUUCCGUUGGCGUAAUGGUAACGCGUCUCCCUCCUAAGGACAAGACUGCGGGUUCGUGUCCCGCACGGAACG", "note": "[G41C A57U U64C]", "yeast fitness": "≤ 0.5"}, {"variant": "GUUCCGUUGGCGUAAUGGUAACGCGUCUCCCUCCUAAGGAAAAGACUGCGGGUUCGAGUCCUGUACGGUACG", "note": "[G41A C62U A69U]", "yeast fitness": 0.619}, {"variant": "GUUCCGUUGGCGUAAUGGUAACGCGUCUCCCUCCUAAGGAAAAGACUGCGGGUACGAGUCCCGUACGGAACG", "note": "[G41A U54A]", "yeast fitness": 0.674}, {"variant": "GUUCCGUUGGCGUAAUGGUAACGCGUCUCCCUCCUAAGGAAAAGACAGUGGGUUCGAGCCCCGUACCGAUCG", "note": "[G41A U47A C49U U59C G67C A70U]", "yeast fitness": 0.532}, {"variant": "GUUCCGUUGGCGUAAUGGUAACGCGUCUCCCUCCUAAGGAAAAGACUGCGGGUUCGAGUGCCAUGCGGAACG", "note": "[G41A C60G G63A A65G]", "yeast fitness": 0.529}, {"variant": "GUUCCGUUGGCGUAAUGGUAACGCGUCUCCCUCCUAAGGAAAAGACUGCAGGUUCGAGUUCCGUAGGGAACG", "note": "[G41A G50A C60U C66G]", "yeast fitness": "≤ 0.5"}, {"variant": "GUUCCGUUGGCGUAAUGGUAACGCGUCUCCCUCCUAAGGAAAAGACUGCGGGGUCGAGACCGGUACGGAACG", "note": "[G41A U53G U59A C62G]", "yeast fitness": "≤ 0.5"}, {"variant": "GUUCCGUUGGCGUAAUGGUAACGCGUCUCCCUCCUAAGGACAAGACUGCGGGUUCGUGUCCCAUACGGAACG", "note": "[G41C A57U G63A]", "yeast fitness": 0.567}, {"variant": "GUUCCGUUGGCGUAAUGGUAACGCGUCUCCCUCCUAAGGAAAAGACUGCGGGUUCGAGUGUCGUGCGGAACG", "note": "[G41A C60G C61U A65G]", "yeast fitness": 0.644}, {"variant": "GUUCCGUUGGCGUAAUGGUAACGCGUCUCCCUCCUAAGGAAAAGAGUGCAGGUUCGAGUCCAGUACGGAACG", "note": "[G41A C46G G50A C62A]", "yeast fitness": 0.537}, {"variant": "GUUCCGUUGGCGUAAUGGUAACGCGUCUCCCUCCUAAGGACAAGACUGCGGGUUCGUGUCCCGUACGGAACG", "note": "[G41C A57U]", "yeast fitness": 0.661}, {"variant": "GUUCCGUUGGCGUAAUGGUAACGCGUCUCCCUCCUAAGGACAAGACUGCGGGUUCGGGUCCCGUACGGAACG", "note": "[G41C A57G]", "yeast fitness": 0.883}, {"variant": "GUUCCGUUGGCGUAAUGGUAACGCGUCUCCCUCCUAAGGACAUGACUGCGGGUUCGAGUCCCGCACGGAACG", "note": "[G41C A43U U64C]", "yeast fitness": 0.959}, {"variant": "GUUCCGUUGGCGUAAUGGUAACGCGUCUCCCUCCUAAGGAAAAGACUGCGGGUUCGAGUCCAGUACGGACCG", "note": "[G41A C62A A70C]", "yeast fitness": "≤ 0.5"}, {"variant": "GUUCCGUUGGCGUAAUGGUAACGCGUCUCCCUCCUAAGGAAAAGACUGCGGGUUCGAGUCCUGUACGGAACG", "note": "[G41A C62U]", "yeast fitness": 0.844}, {"variant": "GUUCCGUUGGCGUAAUGGUAACGCGUCUCCCUCCUAAGGAAAAGACUGCGGGUUCGAGUCCAGUACGGAACG", "note": "[G41A C62A]", "yeast fitness": 0.777}, {"variant": "GUUCCGUUGGCGUAAUGGUAACGCGUCUCCCUCCUAAGGACACGUCUGGGGGGUCGAGUCCCGUACGGCACG", "note": "[G41C A43C A45U C49G U53G A69C]", "yeast fitness": "≤ 0.5"}, {"variant": "GUUCCGUUGGCGUAAUGGUAACGCGUCUCCCUCCUAAGGAAAAGACUGCGGGUUCGAGUCACGUACGGAACG", "note": "[G41A C61A]", "yeast fitness": 0.742}]}]}
